hiPSC survival: enhancers of human iPSC single-cell survival | hiPSC single-cell survival, ATPlite luminescence; 100% = ROCK inhibitor wells, 0% = DMSO | survival enhancement, % at 20 µM | 360,000 tested, 0.044% active; in the data active means survival enhancement above about 18%;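 further: cells exposed to compounds for 16 hours before the ATP read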
CHOP inhibitor: CHOP inhibition in unfolded protein response | 220,000 tested, 3.8% active | inhibition, % at 10 µM | CHO-K1 CHOP-promoter luciferase, tunicamycin-induced, 15-18 h | AID 2732;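 active means compounds that reduced the stress-induced luciferase reporter signal by more than about 70% of percent inhibition, limit read from the data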;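 further: 0% = tunicamycin plus vehicle and 100% = wells without tunicamycin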
CHOP UPR activ: apoptotic UPR (CHOP) activation; 330,000 tested, 0.34% active; AID 449763; CHO-CHOP luciferase reporter, luminescence; percent of tunicamycin response over DMSO baseline; activation, % at 10 µM;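 active means at 10 µM dose, activation of 40% or more, normalized to positive control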;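 further: 100% = tunicamycin at 10 µg/mL and 0% = DMSO alone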
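Evaluation: % reporter activation, DMSO baseline versus tunicamycin full activation; System: CHO-CHOP luciferase reporter cell line; Input: 500 cells/well; Incubation: 6 h compound treatment, 37 °C; Measured by: Steady-Glo luciferase luminescence; Dosing: one dose, 10 µM in 0.5% DMSO; Buffer or medium: F12 medium, 10% FBS; Benchmarks: positive tunicamycin 10 µg/mL, negative DMSO alone.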
H9c2 protect: protects H9c2 cardiomyocytes from peroxide injury; protection from H2O2 cell death, % at 20 µM; 360,000 tested, 0.63% active; AID 588492; H2O2 injury protection, ATPLite, 2 h;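 active means compounds giving at least 50% protection of heart cells from peroxide-induced death in the single-dose screen, raw or plate-pattern-corrected value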;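 further: 0% = DMSO wells with peroxide and 100% = DMSO wells without peroxide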
UPR XBP1 act: adaptive UPR (XBP1) activation; CHO-XBP1 luciferase reporter, IRE1-XBP1 UPR activation, luminescence; percent of tunicamycin response, DMSO as zero; activation, % at 20 µM; 330,000 tested, 0.33% active;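 active means versus positive control, 20 µM dose yields 30% or more activation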;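 further: 100% = tunicamycin at 10 µg/mL and 0% = DMSO only wells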
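Assay system: CHO-XBP1 luciferase reporter cells; Schedule: 6 h treatment, 37 °C; Detection: glow luminescence from Steady-Glo reagent; Benchmarks: high control tunicamycin 10 µg/mL final, low control DMSO vehicle only.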
CHOP UPR conf: apoptotic UPR (CHOP) activation, confirmed; shares compounds with CHOP UPR activ; CHO-CHOP cells, CHOP-luciferase reporter luminescence; percent of tunicamycin response, DMSO as zero; activation, % at 10 µM; 1,000 tested, 64% active; in the data active means activation above about 33%;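 further: 0% = DMSO wells and 100% = tunicamycin 10 µg/mL wells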
XBP1 UPR conf: adaptive UPR (XBP1) activation, confirmed | shares compounds with UPR XBP1 act | CHO-XBP1 IRE1-XBP1 luciferase reporter, luminescence | activation, % at 20 µM | 1,000 tested, 63% active | AID 485299;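 active means reporter signal at least 30% of the positive control's activation in two or more of four replicate wells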;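 further: plate controls were DMSO negative control for no effect and tunicamycin 10 µg/mL positive control for full effect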
* = called active by the depositor; x = no result given. Only a selection was taken, and hits are over-represented in it overall.

SMILES	hiPSC survival	CHOP inhibitor	CHOP UPR activ	H9c2 protect	UPR XBP1 act	CHOP UPR conf	XBP1 UPR conf
COc1ccccc1S(=O)(=O)N(C)C[C@@H]1OCc2cnnn2CCCC(=O)N([C@H](C)CO)C[C@@H]1C	2	x	x	4	x	x	x
CCCCCOc1ccc(N2C(=O)CC(N(O)c3ccccc3)C2=O)cc1 (stereo not given)	0	38	112*	6	-1	143*	x
CS(=O)(=O)Oc1ccc2c(c1)O/C(=C\C=C\c1ccccc1)C2=O	-1	31	154*	-9	47*	34*	2
CC(C)Oc1ccc(C(=O)Nc2ccc(NC(=O)c3ccco3)c(Cl)c2)cc1	0	9	1	-9	1	x	x
CCc1ccc(NC(=O)COc2ccc(/C=C(/C#N)c3nc4ccccc4[nH]3)cc2OC)cc1	-3	87*	172*	16	192*	1	-2
CC(C)c1cccc(-c2ccc3c(c2)S(=O)(=O)c2cccc(C(=O)NCc4ccccc4Cl)c2C3=O)c1	0	x	49*	-4	99*	34*	109*
CC(=O)n1cc(C(C[N+](=O)[O-])SCCN)c2ccccc21 (stereo not given)	3	-1	138*	6	5	-4	x
CC(=O)Nc1ccc(N=Cc2c(O)c(C(=O)Nc3ccccc3)cc3ccccc23)cc1	x	40	45*	x	90*	43*	13
O=C(c1cc(C2CC2)on1)N1CCN(C(c2ccccc2)c2ccccc2)CC1	0	55	2	-22	-3	x	x
Cc1ccc(NC(=O)c2ccc(N/N=C/c3cccc(O)c3)c([N+](=O)[O-])c2)cc1	0	69	63*	6	51*	52*	39*
CCOC(=O)Cn1nc(-c2ccc(C)cc2)c2ccccc2c1=O	0	43	2	6	0	x	x
Cc1cc(Cl)ccc1OCc1nnc(-c2ccccc2C)o1	0	x	6	-8	9	x	x
Cc1cccc(/C=C/C(=O)c2ccc([N+](=O)[O-])o2)c1	-2	x	217*	1	-7	142*	x
O=C(Nc1nccs1)c1cn(-c2ccccc2)nc1-c1ccncc1	-2	-13	0	19	0	x	x
Oc1cc(-c2cccnc2)cc2cccnc12	-2	x	96*	9	46*	74*	34*
CCN(CC)S(=O)(=O)c1ccc(-c2nnc(SCC(=O)N3CCc4ccccc43)o2)cc1	-2	x	70*	11	209*	1	28
O=C(Nc1nnc(-c2ccccc2Cl)o1)c1ccc(S(=O)(=O)N2CCCCCC2)cc1	x	61	13	x	3	x	x
Cc1c(C(=O)c2no[n+]([O-])c2C(=O)c2cnn(C)c2C)cnn1C	-5	4	55*	-33	-7	91*	x
CCOc1ccccc1-n1c(SCC(=O)Nc2ccc(CC)cc2)nc2n[nH]c(C)c2c1=N	x	96*	181*	x	246*	107*	233*
CC(C)Oc1cc(F)ccc1-c1cc(C(=O)Nc2cccc(C(F)(F)F)c2)[nH]n1	-2	x	x	-11	x	x	x
CCC1(c2ccccc2)SC(=O)NC1=O (stereo not given)	0	x	x	-1	x	x	x
N#C/C(=C\c1cn(Cc2cccc(F)c2)c2ccccc12)C(=O)NCc1ccco1	1	13	4	-3	-1	x	x
CC1(C)C=Cc2c(c3c(c4c(=O)c(-c5ccc(O)cc5)coc24)OC(C)(C)CC3)O1	0	92*	87*	19	54*	44*	64*
Cc1nn(-c2ccc3ccccc3c2)c(=O)c2ccccc12	-2	-21	2	-4	4	x	x
CC(C)COP(=O)(OCC(C)C)C(Nc1ccccc1)c1ccccc1 (stereo not given)	0	-1	0	27	-1	x	x
COc1cccc(-c2nc3nc(C)cc(C)n3c2NCc2ccccc2)c1	0	x	x	x	x	x	x
O=C(/C=C1\NC2(CCCC2)Cc2ccccc21)C(=O)N/N=C/c1ccc(O)c(O)c1	-1	54	124*	102*	92*	68*	80*

Source: PubChem (several laboratories)
